For one compound, Activity results are on record in ChEMBL document CHEMBL1155165, “SB-431542, a transforming growth factor beta inhibitor, impairs Trypanosoma cruzi infection in cardiomyocytes and parasite cycle completion” (2007).

Assay [1] concerns Trypanosoma cruzi. Briefly: Antitrypanosomal activity against Trypanosoma cruzi Y in mouse cardiomyocytes assessed as induction of parasite apoptosis at 10 uM after 96 hrs postinfection by TUNEL method. Format: functional. A digest of the protocol:
(§1)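 Y strain-infected cardiomyocytes were kept with or without 10 μM inhibitor, grown on coverslips. They were fixed in 4% paraformaldehyde for 20 min at 4°C and permeabilized with 0.1% Triton X-100 in 0.1% sodium citrate for 2 min at 4°C. TUNEL labelling ran 60 min at 37°C, followed by DAPI counterstain. The percentage of TUNEL-positive parasites was scored at 72 and 96 h postinfection by epifluorescence.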

The test system of assay [2] is Trypanosoma cruzi. As to the kind of experiment: Antitrypanosomal activity against Trypanosoma cruzi Y in mouse cardiomyocytes assessed as reduction of intracellular amastigotes at 10 uM by Giemsa staining. Format: functional, organism-based. A digest of the protocol: (§2)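 Primary mouse embryo cardiomyocytes were seeded at 1 × 10^5 cells/well for 24 h at 37°C in 5% CO2. Cells were pretreated for 1 h with 10 μM inhibitor or vehicle, and treatment was kept throughout. They were infected with Y strain trypomastigotes at 10:1 parasite:host. At 24, 48, 72 and 96 h postinfection cells were Bouin-fixed and Giemsa-stained. Parasites per infected cell were counted over 400 cells on two coverslips. Mean ± SD of three experiments.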

The next assay relates to C32. Briefly: Inhibition of TGFbeta signaling in mink C32 cells at 10 uM by luciferase based assay. The format is functional, cell-based. The conditions noted are these: Neovison vison. A digest of the protocol:
(§3)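 C32 cells are Mv1Lu mink lung cells stably carrying a PAI promoter-luciferase reporter. Cells were plated at 1 × 10^5/well in 5% FCS and switched to 0.1% FCS after 3 h. They were stimulated with TGF-β1 2 ng/ml or live Y strain trypomastigotes, 1 × 10^6 to 4 × 10^6 parasites, with or without 10 μM inhibitor. Luciferase (RLU) was read after 20 h. Mean ± SD of three experiments.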

For assay [3], the system named is Trypanosoma cruzi. As to the kind of experiment: Antitrypanosomal activity against Trypanosoma cruzi Y in mouse cardiomyocytes assessed as number of intracellular parasites per infected cell at 10 uM after 96 hrs postinfection by Giemsa staining. Format: functional. The method, boiled down:
as §2

The next assay concerns Cardiomyocyte. As to the kind of experiment: Inhibition of TGF-beta-1-induced Smad2 phosphorylation in mouse embryo cardiomyocytes at 10 uM by immunoblot. The format is functional, cell-based. A digest of the protocol: (§4)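 Mouse embryo cardiomyocytes were pretreated for 1 h with or without 10 μM inhibitor. They were then given 2 ng/ml TGF-β1 or T. cruzi Dm28c for 1 h. Cells were lysed in RIPA buffer, pH 8.0, and 20 μg lysate was run on 12% SDS-PAGE. Blots were probed for phospho-Smad2, with α-tubulin as loading control.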
(In general: A western blot detects proteins with antibodies after separation by electrophoresis.)

Assay [4] has as its system Trypanosoma cruzi. Briefly: Antitrypanosomal activity against Trypanosoma cruzi Y in mouse cardiomyocytes assessed as number of nontrypomastigote release at 10 uM after 96 hrs. Format: functional. The method, boiled down:
(§5)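 Cardiomyocytes were infected with Y strain trypomastigotes (10:1 parasite:host) and kept with or without 10 μM inhibitor throughout. Parasites released at 96 h postinfection were counted and reported as 10^4. Trypomastigotes were scored separately from nontrypomastigote forms (amastigotes plus epimastigote-like forms).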

The test system of assay [5] is Trypanosoma cruzi. As to the kind of experiment: Inhibition of Trypanosoma cruzi Dm28C infection-induced Smad2 phosphorylation in mouse embryo cardiomyocytes at 10 uM by immunoblot. Format: functional, organism-based. The method, boiled down: as §4
Assay [6] relates to Trypanosoma cruzi. Briefly: Antitrypanosomal activity against Trypanosoma cruzi Y in mouse cardiomyocytes assessed as number of intracellular parasites per infected cell at 10 uM after 48 hrs postinfection by Giemsa staining. The format is functional. A digest of the protocol:
as §2

In assay [7] the test system is Trypanosoma cruzi. As to the kind of experiment: Inhibition of invasion of Trypanosoma cruzi Dm28C in mouse embryo cardiomyocytes assessed as pathogen infection at 10 uM for 1 hr measured at 4 hrs postinfection. Format: functional, organism-based. A digest of the protocol:
(§6)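 Mouse embryo cardiomyocytes were pretreated for 1 h with 10 μM inhibitor or left untreated. They were infected with Dm28c or Y strain trypomastigotes at 10:1 parasite:host. Cells were fixed at 4 h postinfection and Giemsa-stained. The percentage of infected cells was counted over 400 cells per slide on two coverslips. Control and treated cells were compared by t test.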

For assay [8], the system named is Trypanosoma cruzi. As to the kind of experiment: Inhibition of invasion of Trypanosoma cruzi Y in mouse embryo cardiomyocytes assessed as pathogen infection at 10 uM for 1 hr measured at 4 hrs postinfection. The format is functional, organism-based. A digest of the protocol: as §6
Assay [9] concerns Trypanosoma cruzi. Briefly: Antitrypanosomal activity against Trypanosoma cruzi Y in mouse cardiomyocytes assessed as number of intracellular parasites per infected cell at 10 uM after 24 hrs postinfection by Giemsa staining. Format: functional. A digest of the protocol: as §2
Assay [10] concerns Trypanosoma cruzi. As to the kind of experiment: Antitrypanosomal activity against Trypanosoma cruzi Y in mouse cardiomyocytes assessed as number of trypomastigote release at 10 uM after 96 hrs. The format is functional. A digest of the protocol: as §5
In assay [11] the test system is Trypanosoma cruzi. Briefly: Antitrypanosomal activity against Trypanosoma cruzi Y in mouse cardiomyocytes assessed as number of intracellular parasites per infected cell at 10 uM after 72 hrs postinfection by Giemsa staining. Format: functional. A digest of the protocol:
as §2

Assay [12] concerns Trypanosoma cruzi. As to the kind of experiment: Inhibition of Trypanosoma cruzi Y infection-induced TGFbeta signaling in mink C32 cells at 10 uM by luciferase based assay. The format is functional, organism-based. The method, boiled down: as §3
For assay [13], the system named is Trypanosoma cruzi. Briefly: Antitrypanosomal activity against Trypanosoma cruzi Y in mouse cardiomyocytes assessed as induction of parasite apoptosis at 10 uM after 72 hrs postinfection by TUNEL method. The format is functional. A digest of the protocol:
as §1

In assay [14] the test system is Trypanosoma cruzi. Briefly: Antitrypanosomal activity against Trypanosoma cruzi Y in mouse cardiomyocytes assessed as inhibition of trypomastigote release at 10 uM after 96 hrs. The format is functional, organism-based. A digest of the protocol: as §5

Active and inactive are the calls of the source. No cut-off for these calls is given here.

Regarding `NC(=O)c1ccc(-c2nc(-c3ccccn3)c(-c3ccc4c(c3)OCO4)[nH]2)cc1` [SB-431542], the Activity in the assay with Trypanosoma cruzi [1] turned out to be 26.5%; in the assay with Trypanosoma cruzi [3], 58; in the assay on Trypanosoma cruzi [4], 53; in the assay on Trypanosoma cruzi [6], 4.4; with Trypanosoma cruzi [9] it was 1.4; in the assay on Trypanosoma cruzi [10], 19. Moreover, the figures for the Activity in the assay on Trypanosoma cruzi [11] and in the assay with Trypanosoma cruzi [13] were 38 and 47.9%, respectively. The result with Trypanosoma cruzi [2], with C32, in the assay on Cardiomyocyte, with Trypanosoma cruzi [5], with Trypanosoma cruzi [7] and in the assay on Trypanosoma cruzi [8] was Active. The result with Trypanosoma cruzi [12] and with Trypanosoma cruzi [14] was Active.
